Assay results from ChEMBL document CHEMBL2346534, “Design, synthesis and in vitro anti-proliferative activity of 4,6-quinazolinediamines as potent EGFR-TK inhibitors” (Eur J Med Chem, 2013).

What was measured:
[1] = tested on: M14; experiment: Cytotoxicity against human M14 cells assessed as cell growth at 10^-5 M after 48 hrs by SRB assay; type: functional; conditions: M14, 48 h, read-out: Activity
How it was run: (§1)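 NCI 60 single-dose screen at 10^-5 M. Cells in RPMI 1640 with 5% FBS and 2 mM L-glutamine, preincubated 24 h at 37 °C/5% CO2. Drug from DMSO stock, then 48 h exposure. TCA fixation, SRB staining, absorbance at 515 nm. Result given as percent growth of treated cells relative to untreated control.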

[2] = tested on: Malme-3M; experiment: Cytotoxicity against human MALME-3M cells assessed as cell growth at 10^-5 M after 48 hrs by SRB assay; type: functional; conditions: read-out: Activity; how it was run: as §1
[3] = tested on: LOX IMVI; experiment: Cytotoxicity against human LOXIMVI cells assessed as cell growth at 10^-5 M after 48 hrs by SRB assay; type: functional; conditions: read-out: Activity; how it was run: as §1
[4] = tested on: SNB-75; experiment: Cytotoxicity against human SNB75 cells assessed as cell growth at 10^-5 M after 48 hrs by SRB assay; type: functional; conditions: SNB-75, 48 h, read-out: Activity
How it was run: (§2)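 NCI 60-panel single-dose primary screen at 10^-5 M. Cells are grown in RPMI 1640 with 5% FBS and 2 mM L-glutamine and preincubated 24 h at 37 °C. Drug exposure is 48 h. Cells are TCA-fixed, stained with SRB and absorbance is read at 515 nm. Results are reported as percent growth of treated cells versus untreated controls, corrected using time-zero plates.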

[5] = tested on: SNB-19; experiment: Cytotoxicity against human SNB19 cells assessed as cell growth at 10^-5 M after 48 hrs by SRB assay; type: functional; conditions: SNB-19, 48 h, read-out: Activity; how it was run: as §2
[6] = tested on: SF-295; experiment: Cytotoxicity against human SF295 cells assessed as cell growth at 10^-5 M after 48 hrs by SRB assay; type: functional; conditions: SF-295, 48 h, read-out: Activity; how it was run: as §2
[7] = tested on: SF-268; experiment: Cytotoxicity against human SF268 cells assessed as cell growth at 10^-5 M after 48 hrs by SRB assay; type: functional; conditions: SF-268, 48 h, read-out: Activity; how it was run: as §2
[8] = tested on: SW-620; experiment: Cytotoxicity against human SW620 cells assessed as cell growth at 10^-5 M after 48 hrs by SRB assay; type: functional; conditions: SW-620, 48 h, read-out: Activity
How it was run: (§3)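 NCI primary single-dose screen at 10^-5 M. Cells grown in RPMI 1640 with 5% FBS and 2 mM L-glutamine, given 24 h before drug addition, then 48 h exposure at 37 °C, 5% CO2. Cells TCA-fixed, stained with SRB, read at 515 nm. Reported as percent growth of treated cells relative to untreated controls.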

[9] = tested on: KM12; experiment: Cytotoxicity against human KM12 cells assessed as cell growth at 10^-5 M after 48 hrs by SRB assay; type: functional; conditions: KM12, 48 h, read-out: Activity; how it was run: as §1
[10] = tested on: HT-29; experiment: Cytotoxicity against human HT-29 cells assessed as cell growth at 10^-5 M after 48 hrs by SRB assay; type: functional; conditions: HT-29, 48 h, read-out: Activity; how it was run: as §1
[11] = tested on: HCT-15; experiment: Cytotoxicity against human HCT15 cells assessed as cell growth at 10^-5 M after 48 hrs by SRB assay; type: functional; conditions: HCT-15, 48 h, read-out: Activity; how it was run: as §1
[12] = tested on: HCT-116; experiment: Cytotoxicity against human HCT116 cells assessed as cell growth at 10^-5 M after 48 hrs by SRB assay; type: functional; conditions: HCT-116, 48 h, read-out: Activity; how it was run: as §1
[13] = tested on: NCI-H522; experiment: Cytotoxicity against human NCI-H522 cells assessed as cell growth at 10^-5 M after 48 hrs by SRB assay; type: functional; conditions: NCI-H522, 48 h, read-out: Activity; how it was run: as §2
[14] = tested on: COLO 205; experiment: Cytotoxicity against human COLO205 cells assessed as cell growth at 10^-5 M after 48 hrs by SRB assay; type: functional; conditions: COLO 205, 48 h, read-out: Activity; how it was run: as §1
[15] = tested on: NCI-H322M; experiment: Cytotoxicity against human NCI-H322M cells assessed as cell growth at 10^-5 M after 48 hrs by SRB assay; type: functional; conditions: read-out: Activity; how it was run: as §2
[16] = tested on: A549; experiment: Cytotoxicity against human A549 cells assessed as cell growth at 10^-5 M after 48 hrs by SRB assay; type: functional; conditions: A549, 48 h, read-out: Activity; how it was run: as §1
[17] = Cytotoxicity against human EKVX cells assessed as cell growth at 10^-5 M after 48 hrs by SRB assay; type: functional; conditions: read-out: Activity; how it was run: as §1
[18] = tested on: MOLT-4; experiment: Cytotoxicity against human MOLT4 cells assessed as cell growth at 10^-5 M after 48 hrs by SRB assay; type: functional; conditions: MOLT-4, 48 h, read-out: Activity; how it was run: as §2
[19] = tested on: HL-60(TB); experiment: Cytotoxicity against human HL-60(TB) cells assessed as cell growth at 10^-5 M after 48 hrs by SRB assay; type: functional; conditions: HL-60, 48 h, read-out: Activity
How it was run: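 NCI 60-panel single-dose screen. Cells were grown in RPMI 1640 with 5% FBS and 2 mM L-glutamine, preincubated 24 h, then exposed to compound at 10^-5 M (from DMSO stock) for 48 h at 37 °C, 5% CO2. Settled suspension cells were TCA-fixed and SRB-stained, with absorbance read at 515 nm. The value is percent growth of treated versus untreated control cells.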

[20] = tested on: T47D; experiment: Cytotoxicity against human T47D cells assessed as cell growth at 10^-5 M after 48 hrs by SRB assay; type: functional; conditions: read-out: Activity; how it was run: as §3
[21] = tested on: BT-549; experiment: Cytotoxicity against human BT549 cells assessed as cell growth at 10^-5 M after 48 hrs by SRB assay; type: functional; conditions: BT-549, 48 h, read-out: Activity; how it was run: as §1
[22] = tested on: Hs-578T; experiment: Cytotoxicity against human Hs578T cells assessed as cell growth at 10^-5 M after 48 hrs by SRB assay; type: functional; conditions: read-out: Activity; how it was run: as §1
[23] = tested on: DU-145; experiment: Cytotoxicity against human DU145 cells assessed as cell growth at 10^-5 M after 48 hrs by SRB assay; type: functional; conditions: DU-145, 48 h, read-out: Activity; how it was run: as §1
[24] = tested on: TK-10; experiment: Cytotoxicity against human TK10 cells assessed as cell growth at 10^-5 M after 48 hrs by SRB assay; type: functional; conditions: TK-10, 48 h, read-out: Activity; how it was run: as §3
[25] = tested on: RXF 393; experiment: Cytotoxicity against human RXF393 cells assessed as cell growth at 10^-5 M after 48 hrs by SRB assay; type: functional; conditions: RXF 393, 48 h, read-out: Activity; how it was run: as §2
[26] = tested on: ACHN; experiment: Cytotoxicity against human ACHN cells assessed as cell growth at 10^-5 M after 48 hrs by SRB assay; type: functional; conditions: read-out: Activity; how it was run: as §1
[27] = tested on: CAKI-1; experiment: Cytotoxicity against human Caki1 cells assessed as cell growth at 10^-5 M after 48 hrs by SRB assay; type: functional; conditions: CAKI-1, 48 h, read-out: Activity; how it was run: as §1
[28] = tested on: SK-OV-3; experiment: Cytotoxicity against human SKOV3 cells assessed as cell growth at 10^-5 M after 48 hrs by SRB assay; type: functional; conditions: SK-OV-3, 48 h, read-out: Activity; how it was run: as §2
[29] = tested on: IGROV-1; experiment: Cytotoxicity against human IGROV1 cells assessed as cell growth at 10^-5 M after 48 hrs by SRB assay; type: functional; conditions: IGROV-1, 48 h, read-out: Activity; how it was run: as §1
[30] = tested on: UACC-257; experiment: Cytotoxicity against human UACC257 cells assessed as cell growth at 10^-5 M after 48 hrs by SRB assay; type: functional; conditions: UACC-257, 48 h, read-out: Activity; how it was run: as §3
[31] = biological target: Epidermal growth factor receptor (Homo sapiens, UniProt P00533); conditions: at 10 µM;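 also: EGFR tyrosine kinase activity on a poly(Glu,Tyr) substrate, read out by Kinase-Glo Plus luminescence after a 40 min reaction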
Sequence of Epidermal growth factor receptor (P00533 whole entry): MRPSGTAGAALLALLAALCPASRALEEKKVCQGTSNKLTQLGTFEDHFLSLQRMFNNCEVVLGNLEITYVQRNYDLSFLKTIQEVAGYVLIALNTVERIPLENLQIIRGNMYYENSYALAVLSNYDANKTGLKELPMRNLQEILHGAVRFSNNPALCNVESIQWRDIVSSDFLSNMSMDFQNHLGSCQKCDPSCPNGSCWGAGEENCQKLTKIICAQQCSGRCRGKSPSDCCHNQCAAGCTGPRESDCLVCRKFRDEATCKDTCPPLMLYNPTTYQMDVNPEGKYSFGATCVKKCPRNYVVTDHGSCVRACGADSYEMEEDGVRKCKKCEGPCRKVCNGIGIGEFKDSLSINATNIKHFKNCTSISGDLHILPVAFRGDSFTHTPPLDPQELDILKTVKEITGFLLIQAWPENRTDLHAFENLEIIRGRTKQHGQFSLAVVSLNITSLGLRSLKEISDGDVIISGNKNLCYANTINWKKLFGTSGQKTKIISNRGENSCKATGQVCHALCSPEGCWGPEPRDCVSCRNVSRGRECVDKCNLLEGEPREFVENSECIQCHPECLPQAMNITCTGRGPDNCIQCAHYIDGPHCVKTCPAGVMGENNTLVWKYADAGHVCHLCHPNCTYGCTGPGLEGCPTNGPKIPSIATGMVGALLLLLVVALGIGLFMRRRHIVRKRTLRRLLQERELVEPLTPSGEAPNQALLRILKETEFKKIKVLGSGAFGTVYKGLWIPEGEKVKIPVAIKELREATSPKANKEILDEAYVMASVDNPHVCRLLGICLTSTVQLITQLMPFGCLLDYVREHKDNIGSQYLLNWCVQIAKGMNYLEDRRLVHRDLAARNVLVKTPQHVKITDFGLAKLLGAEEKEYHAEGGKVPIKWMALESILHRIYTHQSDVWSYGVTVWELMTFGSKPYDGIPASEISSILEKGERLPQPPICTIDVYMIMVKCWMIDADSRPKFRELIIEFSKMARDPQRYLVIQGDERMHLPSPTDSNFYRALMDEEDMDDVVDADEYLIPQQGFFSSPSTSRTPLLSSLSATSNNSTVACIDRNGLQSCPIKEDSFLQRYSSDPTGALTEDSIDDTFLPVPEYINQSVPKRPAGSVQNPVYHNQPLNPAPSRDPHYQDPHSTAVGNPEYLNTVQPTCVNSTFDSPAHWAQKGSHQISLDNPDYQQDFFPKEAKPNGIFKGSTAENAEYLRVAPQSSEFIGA

CCOC(=O)/C(C#N)=C\Nc1ccc2ncnc(Nc3ccc(Cl)cc3)c2c1
growth at 10 µM [1]: 106% | growth at 10 µM [2]: 142% | growth at 10 µM [3]: 87.5% | growth at 10 µM [4]: 86.3% | growth at 10 µM [5]: 88% | growth at 10 µM [6]: 74.3% | growth at 10 µM [7]: 76.1% | growth at 10 µM [8]: 97.3% | growth at 10 µM [9]: 74% | growth at 10 µM [10]: 86.3% | growth at 10 µM [11]: 84.9% | growth at 10 µM [12]: 84.5% | growth at 10 µM [13]: 79.8% | growth at 10 µM [14]: 102% | growth at 10 µM [15]: 22.6% | growth at 10 µM [16]: 66.1% | growth at 10 µM [17]: 20.6% | growth at 10 µM [18]: 50.1% | growth at 10 µM [19]: 76.2% | growth at 10 µM [20]: 72.7% | growth at 10 µM [21]: 76.1% | growth at 10 µM [22]: 89.3% | growth at 10 µM [23]: 49.2% | growth at 10 µM [24]: 51.3% | growth at 10 µM [25]: 83.2% | growth at 10 µM [26]: 51.2% | growth at 10 µM [27]: 32.6% | growth at 10 µM [28]: 85% | growth at 10 µM [29]: 52.4% | growth at 10 µM [30]: 108% | inhibition [31]: 100%

NC(=O)Nc1ccc2ncnc(Nc3ccc(Cl)cc3)c2c1
growth at 10 µM [1]: 107% | growth at 10 µM [2]: 117% | growth at 10 µM [3]: 95.5% | growth at 10 µM [4]: 95% | growth at 10 µM [5]: 78.6% | growth at 10 µM [6]: 90.7% | growth at 10 µM [7]: 79.7% | growth at 10 µM [8]: 99.1% | growth at 10 µM [9]: 98.5% | growth at 10 µM [10]: 91.6% | growth at 10 µM [11]: 93.1% | growth at 10 µM [12]: 96.4% | growth at 10 µM [13]: 66.2% | growth at 10 µM [14]: 101% | growth at 10 µM [15]: 18% | growth at 10 µM [16]: 72.5% | growth at 10 µM [17]: 22.4% | growth at 10 µM [18]: 71.2% | growth at 10 µM [19]: 99.9% | growth at 10 µM [20]: 61.6% | growth at 10 µM [21]: 92.4% | growth at 10 µM [22]: 87.8% | growth at 10 µM [23]: 52% | growth at 10 µM [24]: 26.5% | growth at 10 µM [25]: 93.7% | growth at 10 µM [26]: 47.4% | growth at 10 µM [27]: 40.1% | growth at 10 µM [28]: 30.2% | growth at 10 µM [29]: 61% | growth at 10 µM [30]: 100% | inhibition [31]: 100%

CCOC(=O)/C(C#N)=C\Nc1ccc2ncnc(Nc3ccc(Cl)cc3Cl)c2c1
growth at 10 µM [1]: 106% | growth at 10 µM [2]: 140% | growth at 10 µM [3]: 87.5% | growth at 10 µM [4]: 91.3% | growth at 10 µM [5]: 86.4% | growth at 10 µM [6]: 82.2% | growth at 10 µM [7]: 73% | growth at 10 µM [8]: 100% | growth at 10 µM [9]: 79.1% | growth at 10 µM [10]: 79.4% | growth at 10 µM [11]: 92.7% | growth at 10 µM [12]: 92.9% | growth at 10 µM [13]: 95.8% | growth at 10 µM [14]: 108% | growth at 10 µM [15]: 75.7% | growth at 10 µM [16]: 72.1% | growth at 10 µM [17]: 41.7% | growth at 10 µM [18]: 58.8% | growth at 10 µM [19]: 108% | growth at 10 µM [20]: 58.6% | growth at 10 µM [21]: 89.6% | growth at 10 µM [22]: 75.5% | growth at 10 µM [23]: 55.9% | growth at 10 µM [24]: 44.2% | growth at 10 µM [25]: 77% | growth at 10 µM [26]: 62.9% | growth at 10 µM [27]: 39% | growth at 10 µM [28]: 97% | growth at 10 µM [29]: 55% | growth at 10 µM [30]: 97.2% | inhibition [31]: 92%
